E-selectin induc – induces E-selectin expression in human endothelial cells; P16581; HUVEC E-selectin immunofluorescence imaging; normalized: neutral wells 0, TNF-alpha wells 100; activation, % at 7.58 µM; 0.37% of 260,000 active; AID 686992;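 active = mean E-selectin-positive cell signal at least 10% of the positive control, reached in at least 60% of replicates, without over 20% cell loss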
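System: HUVEC, human umbilical vein endothelial cells; quantity: 3,000 cells/well; buffer or medium: EGM-2 medium, gelatin-coated wells; dosing: single-point compound dose; detection: immunofluorescence imaging; evaluation: % PE-positive cells; benchmarks: TNF-alpha, DMSO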
rRNA inh HTS – inhibitors of bacterial rRNA selective over humanized ribosomes; 1.6% of 350,000 active; GFP signal change (wild-type ribosome), % (test concentration not listed); E. coli WT GFP vs humanized-ribosome RFP mutants, fluorescence, 24 h; stronger effect = lower value; DMSO median 0, no signal -100;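 active = significant combined selectivity score with lowered wild-type GFP, culture density cut under 30%, mutant RFP and density less affected; inactive = any of these conditions unmet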
SIRT5 block – blocks human SIRT5 desuccinylation of peptide; AID 652115; Purified SirT5, succinyl-peptide AMC, trypsin-coupled fluorescence; 1.1% of 330,000 active; inhibition, % at 15 µM; Q9NXA8; in the data active = inhibition above about 15%
Target sequence (Q9NXA8 whole entry, looked up): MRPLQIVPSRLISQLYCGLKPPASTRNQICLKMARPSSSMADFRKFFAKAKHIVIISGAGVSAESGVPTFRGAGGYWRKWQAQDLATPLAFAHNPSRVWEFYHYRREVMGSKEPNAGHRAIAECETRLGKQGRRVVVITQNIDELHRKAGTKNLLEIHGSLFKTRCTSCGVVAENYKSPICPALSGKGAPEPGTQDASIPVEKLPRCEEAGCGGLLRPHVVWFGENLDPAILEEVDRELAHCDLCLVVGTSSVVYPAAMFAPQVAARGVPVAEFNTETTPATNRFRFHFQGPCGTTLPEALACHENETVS
FGF22 binding – shifts melting point of recombinant human FGF22; activity (Tm shift, normalised), % at 9.99 µM; 1.5% of 340,000 active; recombinant FGF22 thermal shift, SYPRO orange fluorescence; percent of sucrose octasulfate shift, DMSO zero;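 active = mean Tm shift, scaled 0 neutral to 100 positive control, at about 1.3% or above, every replicate too, limit read from the data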
Target sequence (Q9HCT0 whole entry, looked up): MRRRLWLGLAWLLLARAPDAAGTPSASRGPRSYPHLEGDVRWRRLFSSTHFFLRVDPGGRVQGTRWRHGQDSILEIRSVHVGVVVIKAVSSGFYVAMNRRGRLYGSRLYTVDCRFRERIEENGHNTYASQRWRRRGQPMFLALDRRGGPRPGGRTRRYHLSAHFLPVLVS
Statin myotox sup – suppression of simvastatin myotoxicity. C2C12 myotubes + simvastatin, ATP luminescence, 48 h; scaled: DMSO 0, geranylgeraniol control 100. rescue of ATP level, % at 7.49 µM. 0.78% of 330,000 active;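 active = mean ATP rescue above about 67%, or every replicate alone reaching that limit, limit read from the data, passing the limit was not always enough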;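 note: myotubes were challenged with 10 µM simvastatin during compound exposure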
FN deposit inh – fibronectin deposition inhibition; AH1F fibroblasts, Alexa488-fibronectin deposition fluorescence, overnight; inhibition, % at 12.6 µM; 0.086% of 350,000 active;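 active = mean inhibition across replicates of 30% or more, regardless of how many single replicates reach that level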;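 note: positive control wells lacked labelled fibronectin entirely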
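Test system: AH1F fibroblast monolayer depositing Alexa488-labelled fibronectin into matrix. Input: 10000 cells per well. Technique: fluorescence, ex 485 nm, em 525 nm. Buffer or medium: DMEM plus 2% serum, read in PBS. Timing: 1 h cell adhesion before compound, then overnight fibronectin incubation. Compound: single dose, pinned. Read-out basis: inhibition from reduced deposited-fibronectin fluorescence.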
Active calls of the source: *; nt = no result shown. Sampled rows, rich in hits. Any-hit rate of the full collection: about 4%.

SMILES	E-selectin induc	rRNA inh HTS	SIRT5 block	FGF22 binding	Statin myotox sup	FN deposit inh
O=C(NCC(=O)N1CCN(C(c2ccccc2)c2ccccc2)CC1)c1ccc(Br)o1	-1	0	0	0	10	nt
CN1CCC(=NNC(=O)COc2ccc(Cl)cc2)CC1	nt	14	21*	0	16	6
Cc1ccc(S(=O)(=O)c2nc(-c3ccco3)oc2NCC2CCCO2)cc1 (configuration not stated)	0	nt	nt	nt	nt	-10
COc1cc(C(=O)N2CCN(c3ccccc3)CC2)c([N+](=O)[O-])cc1OC	-3	-2	1	43*	-4	-2
COc1ccc(/C=C(\CC(=O)O)c2nc3ccccc3s2)cc1O	1	-25*	4	0	-3	5
C[C@@H]1CN([C@@H](C)CO)C(=O)c2cc(NC(=O)Nc3cccc4ccccc34)ccc2O[C@@H](C)CCCCO[C@H]1CN(C)CC1CC1	0	4	nt	0	nt	nt
Cc1noc(C)c1S(=O)(=O)Nc1ccc2c(c1)CC(=O)N([C@H](C)CO)C[C@@H](C)[C@H](CN(C)Cc1ccc(-c3ccccc3)cc1)O2	2	-2	12	-1	111*	nt
C[C@@H]1CN([C@H](C)CO)C(=O)c2cc(/C=C/c3ccccc3)cnc2O[C@H]1CN(C)Cc1ccccc1	0	-1	0	0	9	12
C[C@H](CO)N1C[C@H](C)[C@@H](CN(C)Cc2ccc(Oc3ccccc3)cc2)Oc2ccc(NC(=O)Nc3ccccc3)cc2CC1=O	0	6	6	0	79*	nt
CCc1cc2c(NC(Cc3c[nH]c4ccccc34)C(=O)O)nc(C)nc2s1 (configuration not stated)	0	-28*	-2	0	nt	4
O=C(COC(=O)c1cnccn1)Nc1ccc(Cl)cn1	0	3	-3	0	nt	11
O=C(CCCSc1nc(-c2ccco2)cc(C(F)(F)F)n1)NCc1cccs1	nt	nt	nt	nt	126*	nt
CC(=O)Nc1ccc(S(=O)(=O)Nc2cc([N+](=O)[O-])ccc2C)cc1	nt	2	4	43	12	3
O=C(NCC1CC1)[C@H]1[C@H](CO)[C@H]2Cn3c(ccc(C4=CCCC4)c3=O)[C@H]2N1Cc1ccccc1F	0	-1	-1	0	23	nt
Cc1noc(C)c1COc1ccc(C(=O)N2CCN(S(=O)(=O)c3ccccc3)CC2)cc1	0	-12	1	0	4	2
O=C1OC(c2ccccc2)(c2ccccc2)c2ccsc21	1	-8	nt	44*	0	-4
CC(=O)c1ccc(N(CC(=O)NC2CCCC2)C(=O)c2csnn2)cc1	nt	nt	-5	44*	-2	-5
Cc1cc(Cn2nc(C(=O)NCC3CC3)cc2-c2ccccc2)on1	1	-27*	-2	0	8	-2
Cc1noc(C)c1NC(=O)N(C)C[C@H]1Oc2ccc(NS(=O)(=O)c3c(C)noc3C)cc2C(=O)N([C@@H](C)CO)C[C@@H]1C	-6	7	nt	nt	nt	nt
CCO[C@H]1OC(C(=O)NCc2nc3ccccc3[nH]2)=C[C@@H](c2csc3ccccc23)[C@@H]1CCCO	0	4	-1	0	-3	8
CC(C)CC#Cc1ccc2c(c1)O[C@H](CN(C)C(=O)C1CCC1)[C@@H](C)CN([C@H](C)CO)S2(=O)=O	1	-2	5	0	-19	nt
C[C@H](CO)N1C[C@H](C)[C@@H](CN(C)C(=O)Cc2ccccc2)OCc2ccccc2-c2c(n(C)c3ccccc23)C1=O	0	-3	18*	0	nt	3
C[C@H]1Cn2cnc(C(=O)Nc3ccc(CNC(=O)OC(C)(C)C)cc3)c2C(=O)N1	0	16	nt	1	27	6
CC(C)(C)Nc1c([N+](=O)[O-])c(=O)sc2ccccc12	nt	11	3	1	5	-1
CCCNC(=O)[C@@H]1[C@@H](CO)[C@@H]2Cn3c(cccc3=O)[C@@H]2N1C(=O)C1CC1	0	3	-1	nt	nt	nt
SMILES	E-selectin induc	rRNA inh HTS	SIRT5 block	FGF22 binding	Statin myotox sup	FN deposit inh
C[C@H]1CN([C@@H](C)CO)C(=O)Cc2cc(NC(=O)NC3CCCCC3)ccc2O[C@H]1CN(C)C	-4	-3	5	0	-4	-5
COc1ccc2c3c(n(C)c2c1)[C@H](CO)N(C(=O)CC1CC1)CC31CCN(C(=O)C2CC2)CC1	0	-2	-4	0	nt	nt
O=C(/C=C/c1ccccc1)NC(=S)NNC(=O)Cc1cccs1	nt	nt	nt	nt	104*	8
NC1=NC(=O)/C(=C/c2cc(Br)c(O)c(Br)c2)S1	2	10	5	2.0*	0	-6
O=C(C[C@@H]1C=C[C@H](NC(=O)Nc2ccccc2)[C@H](CO)O1)NCc1ccccn1	-1	2	-2	0	3	nt
COc1ccc2[nH]cc(C(=O)NCCc3ccccc3)c(=O)c2c1	0	-21*	2	0	4	1
Nc1nonc1-c1nc2ccccc2n1Cc1ccc(F)cc1Cl	nt	nt	nt	nt	116*	2
C[C@H](CO)N1C[C@H](C)[C@H](CN(C)Cc2ccc(C(=O)Nc3ccccc3N)cc2)Oc2ccc(N(C)C)cc2C1=O	-1	-2	-1	-2	83*	-7
COc1ccccc1S(=O)(=O)N[C@@H]1CC[C@H](CCNC(=O)C2CC2)O[C@@H]1CO	0	0	-7	0	4	-5
Cc1ccccc1S(=O)(=O)N[C@@H]1CC[C@@H](CCn2cc(-c3ccc(F)cc3)nn2)O[C@@H]1CO	-1	-1	2	-1	-7	19
O=C(O)/C=C\C(=O)Nc1ccccc1C(=O)N1CCN(c2ccc(Cl)cc2)CC1	nt	nt	nt	nt	88*	nt
Cc1[nH]nc(C(=O)NN=Cc2ccccc2Cl)c1N=NN(C)C	0	-21*	0	0	nt	3
C[C@@H]1CN([C@H](C)CO)C(=O)Cc2cc(NS(=O)(=O)c3ccccc3)ccc2O[C@H]1CN(C)S(=O)(=O)c1ccc(F)cc1	0	-2	nt	0	34	nt
CN1C(=O)c2cc(NS(=O)(=O)c3ccc(Cl)cc3)ccc2OC[C@H]2O[C@@H](CC(=O)N3CCc4ccccc4C3)CC[C@@H]21	0	-6	16*	nt	49	nt
COc1ccccc1N1CCN(c2ccc([N+](=O)[O-])cn2)CC1	nt	-21*	-7	0	0	3
COc1ccc(C(=O)OC(C)CN2CCOCC2)cc1 (configuration not stated)	nt	5	-5	0	-7	3
Cc1ccc(-c2nc3c(Cl)cc(C(F)(F)F)cn3c2Cc2ccccc2)cc1	0	2	15*	0	0	-2
COc1cccc(S(=O)(=O)NCc2ccc(C(=O)Nc3ccc(C)cc3)cc2)c1	nt	nt	nt	nt	95*	nt
O=C(C[n+]1cc(-c2ccc(Cl)cc2)n2c1CCC2)Nc1nc(-c2ccccc2)cs1	nt	-44*	-3	0	nt	-3
COC(=O)C1(C(=O)OC)NOC2C(=O)N(N(C)c3ncc(C(F)(F)F)cc3Cl)C(=O)C21 (configuration not stated)	nt	15	1	0	0	-4
COc1ccc(C(=O)c2c(C)c3cc(C)ccc3n2CC(O)CN2CCOCC2)cc1 (configuration not stated)	nt	-41	10	44*	nt	1
O=C(Nc1nccs1)C1CC(=O)N(Cc2ccco2)C1 (configuration not stated)	nt	13	-3	43*	nt	-1

From PubChem
